Test results from ChEMBL document CHEMBL1165965, “Synthesis and structure-activity relationships of 1,2,3,4-tetrahydropyrido[2,3-b]pyrazines as potent and selective inhibitors of the anaplastic lymphoma kinase” (Bioorg Med Chem, 2010).

Assays:
[1] = molecular target: Microtubule-associated serine/threonine-protein kinase 1 (Homo sapiens) (UniProt Q9Y2H9); assay: Inhibition of MAST1 at 1 uM
[2] = molecular target: T1, Serine/threonine-protein kinase Nek2 (Homo sapiens) (UniProt P51955); assay: Inhibition of NEK2 at 1 uM
T1 sequence (whole entry): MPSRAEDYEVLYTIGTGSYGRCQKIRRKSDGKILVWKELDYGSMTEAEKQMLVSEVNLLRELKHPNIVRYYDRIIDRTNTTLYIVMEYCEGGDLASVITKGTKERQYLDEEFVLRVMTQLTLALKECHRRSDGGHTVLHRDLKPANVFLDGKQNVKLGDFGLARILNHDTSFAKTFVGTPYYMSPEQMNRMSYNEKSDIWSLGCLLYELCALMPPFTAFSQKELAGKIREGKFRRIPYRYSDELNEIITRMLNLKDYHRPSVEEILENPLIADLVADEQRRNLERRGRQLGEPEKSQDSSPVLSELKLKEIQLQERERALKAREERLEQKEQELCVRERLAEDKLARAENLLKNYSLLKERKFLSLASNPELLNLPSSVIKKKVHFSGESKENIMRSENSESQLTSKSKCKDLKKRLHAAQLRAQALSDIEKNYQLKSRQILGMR

[3] = molecular target: T2, Serine/threonine-protein kinase D1 (Homo sapiens) (UniProt Q15139); assay: Inhibition of PRKD1 at 1 uM
T2 sequence (whole entry): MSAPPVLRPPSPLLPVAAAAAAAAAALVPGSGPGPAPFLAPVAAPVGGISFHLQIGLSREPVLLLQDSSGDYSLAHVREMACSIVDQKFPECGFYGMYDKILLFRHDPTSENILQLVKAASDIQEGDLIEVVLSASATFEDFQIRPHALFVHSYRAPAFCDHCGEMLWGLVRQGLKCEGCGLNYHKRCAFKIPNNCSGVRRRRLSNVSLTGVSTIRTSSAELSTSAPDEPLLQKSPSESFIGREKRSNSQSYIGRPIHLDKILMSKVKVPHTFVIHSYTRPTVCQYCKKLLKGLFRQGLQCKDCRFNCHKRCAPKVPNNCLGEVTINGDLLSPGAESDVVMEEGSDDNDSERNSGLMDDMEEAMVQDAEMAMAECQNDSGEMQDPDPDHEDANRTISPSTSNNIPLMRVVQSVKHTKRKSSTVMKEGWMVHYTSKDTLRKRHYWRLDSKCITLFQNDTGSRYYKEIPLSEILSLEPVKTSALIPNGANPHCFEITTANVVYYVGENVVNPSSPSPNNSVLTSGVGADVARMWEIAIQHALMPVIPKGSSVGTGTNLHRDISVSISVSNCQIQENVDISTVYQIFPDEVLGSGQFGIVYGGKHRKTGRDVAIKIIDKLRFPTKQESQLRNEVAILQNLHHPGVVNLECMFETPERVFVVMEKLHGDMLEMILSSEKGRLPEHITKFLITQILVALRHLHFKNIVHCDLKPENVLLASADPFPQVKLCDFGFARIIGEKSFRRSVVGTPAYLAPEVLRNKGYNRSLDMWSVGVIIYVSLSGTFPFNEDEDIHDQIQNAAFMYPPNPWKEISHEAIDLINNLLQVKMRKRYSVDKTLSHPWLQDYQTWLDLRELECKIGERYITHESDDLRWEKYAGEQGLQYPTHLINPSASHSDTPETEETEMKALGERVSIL

[4] = molecular target: Fibroblast growth factor receptor 2 (Homo sapiens) (UniProt P21802); assay: Inhibition of FGFR2 at 1 uM
Method in brief: (§1)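 Single-concentration screen using Ambit Bioscience KINOMEscan technology across a panel of 250–400 kinases. Per-kinase inhibition from this screen was summarized as S(90), the fraction of kinases inhibited by more than 90%.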

[5] = molecular target: Tyrosine-protein kinase Fyn (Homo sapiens) (UniProt P06241); assay: Inhibition of FYN at 1 uM
Method in brief: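 Single-concentration screen on the Ambit KINOMEscan platform, run against a panel of 250–400 kinases. Per-kinase inhibition was also summarized as S(90), the fraction of kinases inhibited by more than 90%.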

[6] = molecular target: Mitogen-activated protein kinase kinase kinase 9 (Homo sapiens) (UniProt P80192); assay: Inhibition of MLK1 at 1 uM
[7] = molecular target: Death-associated protein kinase 3 (Homo sapiens) (UniProt O43293); assay: Inhibition of DAPK3 at 1 uM; method in brief: as §1
[8] = molecular target: T3, Serine/threonine-protein kinase NLK (Homo sapiens) (UniProt Q9UBE8); assay: Inhibition of NLK at 1 uM
T3 sequence (whole entry): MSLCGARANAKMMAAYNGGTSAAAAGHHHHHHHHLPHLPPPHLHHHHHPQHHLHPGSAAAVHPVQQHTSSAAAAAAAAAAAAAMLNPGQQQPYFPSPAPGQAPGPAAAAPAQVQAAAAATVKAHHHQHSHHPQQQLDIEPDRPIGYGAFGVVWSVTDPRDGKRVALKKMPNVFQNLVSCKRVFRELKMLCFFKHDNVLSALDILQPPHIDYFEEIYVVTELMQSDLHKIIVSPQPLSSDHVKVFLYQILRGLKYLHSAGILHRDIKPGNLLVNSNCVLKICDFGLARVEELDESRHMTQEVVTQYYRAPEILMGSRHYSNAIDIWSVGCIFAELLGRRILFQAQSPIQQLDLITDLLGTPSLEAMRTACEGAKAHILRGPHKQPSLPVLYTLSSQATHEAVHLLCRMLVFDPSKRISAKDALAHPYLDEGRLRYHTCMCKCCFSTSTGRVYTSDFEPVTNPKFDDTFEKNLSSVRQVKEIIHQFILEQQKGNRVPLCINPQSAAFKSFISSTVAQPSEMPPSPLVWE

[9] = molecular target: T4, Activin receptor type-1 (Homo sapiens) (UniProt Q04771); assay: Inhibition of ACVR1 at 1 uM
T4 sequence (whole entry): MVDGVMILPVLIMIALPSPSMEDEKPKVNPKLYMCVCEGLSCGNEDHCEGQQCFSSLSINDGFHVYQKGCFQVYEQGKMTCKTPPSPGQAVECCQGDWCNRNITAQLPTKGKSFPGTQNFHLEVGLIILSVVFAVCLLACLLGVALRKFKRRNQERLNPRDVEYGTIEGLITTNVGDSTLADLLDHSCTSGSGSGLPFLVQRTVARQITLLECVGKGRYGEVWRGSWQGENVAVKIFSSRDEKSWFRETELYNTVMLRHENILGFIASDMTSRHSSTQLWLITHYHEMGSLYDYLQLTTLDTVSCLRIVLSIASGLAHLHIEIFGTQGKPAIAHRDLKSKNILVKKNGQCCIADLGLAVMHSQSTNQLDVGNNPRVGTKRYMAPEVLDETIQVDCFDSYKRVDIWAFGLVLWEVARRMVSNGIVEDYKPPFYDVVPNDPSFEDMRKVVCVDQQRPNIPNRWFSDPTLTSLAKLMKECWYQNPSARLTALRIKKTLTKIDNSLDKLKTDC
Method in brief: (§2)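 Ambit KINOMEscan screen at a single concentration across a 250–400 kinase panel, recorded as percent inhibition. Selectivity was expressed as S(90), the fraction of kinases inhibited >90%.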

[10] = molecular target: Calcium/calmodulin-dependent protein kinase type II subunit alpha (Homo sapiens) (UniProt Q9UQM7); assay: Inhibition of CAMK2A at 1 uM; method in brief: as §2
Chain of Calcium/calmodulin-dependent protein kinase type II subunit alpha (Homo sapiens) (Q9UQM7 whole entry): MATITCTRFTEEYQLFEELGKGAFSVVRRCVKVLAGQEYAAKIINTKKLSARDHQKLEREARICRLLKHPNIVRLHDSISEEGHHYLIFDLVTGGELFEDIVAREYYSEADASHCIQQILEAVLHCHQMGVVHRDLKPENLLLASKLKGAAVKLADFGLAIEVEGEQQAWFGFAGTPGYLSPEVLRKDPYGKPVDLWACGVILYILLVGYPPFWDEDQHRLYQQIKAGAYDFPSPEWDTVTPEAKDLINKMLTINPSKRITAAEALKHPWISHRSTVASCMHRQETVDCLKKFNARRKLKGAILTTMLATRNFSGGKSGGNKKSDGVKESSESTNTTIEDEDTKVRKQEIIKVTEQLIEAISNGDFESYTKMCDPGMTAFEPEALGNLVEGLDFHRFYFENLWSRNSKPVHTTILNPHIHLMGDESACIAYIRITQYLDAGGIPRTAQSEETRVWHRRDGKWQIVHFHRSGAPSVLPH

Chain of Fibroblast growth factor receptor 2 (Homo sapiens) (P21802 22-821 limits assumed): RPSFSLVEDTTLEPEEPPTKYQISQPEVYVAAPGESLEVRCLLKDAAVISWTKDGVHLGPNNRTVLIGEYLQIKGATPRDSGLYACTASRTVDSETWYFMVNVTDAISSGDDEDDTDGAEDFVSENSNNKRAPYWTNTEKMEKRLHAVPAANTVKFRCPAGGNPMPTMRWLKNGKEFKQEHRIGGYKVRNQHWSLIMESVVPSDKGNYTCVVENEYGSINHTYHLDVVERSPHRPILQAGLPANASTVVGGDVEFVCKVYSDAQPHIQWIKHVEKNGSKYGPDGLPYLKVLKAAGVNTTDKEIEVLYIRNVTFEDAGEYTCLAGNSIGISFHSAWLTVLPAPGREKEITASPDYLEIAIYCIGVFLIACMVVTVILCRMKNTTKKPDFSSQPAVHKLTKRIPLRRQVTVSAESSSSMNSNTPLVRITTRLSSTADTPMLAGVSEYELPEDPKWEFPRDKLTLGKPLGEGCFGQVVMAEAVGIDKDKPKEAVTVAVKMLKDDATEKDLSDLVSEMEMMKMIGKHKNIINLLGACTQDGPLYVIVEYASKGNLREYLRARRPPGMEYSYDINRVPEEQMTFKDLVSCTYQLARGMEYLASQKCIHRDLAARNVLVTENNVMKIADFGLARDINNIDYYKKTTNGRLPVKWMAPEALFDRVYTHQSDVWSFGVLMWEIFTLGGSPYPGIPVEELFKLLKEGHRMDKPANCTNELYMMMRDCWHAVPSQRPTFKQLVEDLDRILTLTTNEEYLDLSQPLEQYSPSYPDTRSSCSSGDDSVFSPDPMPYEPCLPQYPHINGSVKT
Chain of Tyrosine-protein kinase Fyn (Homo sapiens) (P06241 2-537 limits assumed): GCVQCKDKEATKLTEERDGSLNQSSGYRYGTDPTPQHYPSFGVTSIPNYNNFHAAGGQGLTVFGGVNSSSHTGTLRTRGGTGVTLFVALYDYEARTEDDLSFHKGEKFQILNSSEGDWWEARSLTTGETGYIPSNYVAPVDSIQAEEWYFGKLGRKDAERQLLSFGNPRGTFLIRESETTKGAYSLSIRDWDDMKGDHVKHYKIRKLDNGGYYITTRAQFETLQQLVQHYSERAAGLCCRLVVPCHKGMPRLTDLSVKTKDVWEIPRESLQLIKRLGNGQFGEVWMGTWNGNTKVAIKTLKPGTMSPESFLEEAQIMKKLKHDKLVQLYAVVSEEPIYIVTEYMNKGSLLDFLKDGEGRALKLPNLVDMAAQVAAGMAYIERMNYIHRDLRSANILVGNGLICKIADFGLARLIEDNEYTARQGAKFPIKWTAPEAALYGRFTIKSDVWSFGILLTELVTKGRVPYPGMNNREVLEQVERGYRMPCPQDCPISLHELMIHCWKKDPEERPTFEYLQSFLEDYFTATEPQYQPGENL
Chain of Mitogen-activated protein kinase kinase kinase 9 (Homo sapiens) (P80192 whole entry, looked up): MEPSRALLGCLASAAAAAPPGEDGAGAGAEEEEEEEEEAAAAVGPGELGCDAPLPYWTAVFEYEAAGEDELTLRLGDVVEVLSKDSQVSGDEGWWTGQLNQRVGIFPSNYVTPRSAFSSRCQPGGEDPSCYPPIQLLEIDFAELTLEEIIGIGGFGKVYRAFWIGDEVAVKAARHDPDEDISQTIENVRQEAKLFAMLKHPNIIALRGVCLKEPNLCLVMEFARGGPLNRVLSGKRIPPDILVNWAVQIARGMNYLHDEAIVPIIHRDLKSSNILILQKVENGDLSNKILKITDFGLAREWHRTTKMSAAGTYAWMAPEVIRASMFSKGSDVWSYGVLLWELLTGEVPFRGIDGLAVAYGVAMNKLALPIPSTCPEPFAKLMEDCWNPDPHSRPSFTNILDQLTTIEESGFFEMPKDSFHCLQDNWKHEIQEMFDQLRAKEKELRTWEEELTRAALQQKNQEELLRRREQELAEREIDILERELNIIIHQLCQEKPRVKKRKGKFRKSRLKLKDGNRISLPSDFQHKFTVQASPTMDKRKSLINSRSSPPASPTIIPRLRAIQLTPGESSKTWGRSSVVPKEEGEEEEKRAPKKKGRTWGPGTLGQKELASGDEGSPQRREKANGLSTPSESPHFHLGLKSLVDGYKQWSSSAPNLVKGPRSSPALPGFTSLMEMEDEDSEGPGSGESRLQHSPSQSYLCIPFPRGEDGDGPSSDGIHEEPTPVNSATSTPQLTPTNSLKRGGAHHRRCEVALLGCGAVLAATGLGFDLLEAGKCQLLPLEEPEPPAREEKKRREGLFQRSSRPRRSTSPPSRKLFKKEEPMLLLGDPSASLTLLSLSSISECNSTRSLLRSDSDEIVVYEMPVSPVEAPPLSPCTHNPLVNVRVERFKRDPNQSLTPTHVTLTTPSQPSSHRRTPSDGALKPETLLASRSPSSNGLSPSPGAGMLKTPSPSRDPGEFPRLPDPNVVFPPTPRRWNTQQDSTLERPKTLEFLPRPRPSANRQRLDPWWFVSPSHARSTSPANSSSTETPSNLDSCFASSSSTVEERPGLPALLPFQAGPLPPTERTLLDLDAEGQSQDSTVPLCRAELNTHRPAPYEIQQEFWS
Chain of Microtubule-associated serine/threonine-protein kinase 1 (Homo sapiens) (Q9Y2H9 whole entry, looked up): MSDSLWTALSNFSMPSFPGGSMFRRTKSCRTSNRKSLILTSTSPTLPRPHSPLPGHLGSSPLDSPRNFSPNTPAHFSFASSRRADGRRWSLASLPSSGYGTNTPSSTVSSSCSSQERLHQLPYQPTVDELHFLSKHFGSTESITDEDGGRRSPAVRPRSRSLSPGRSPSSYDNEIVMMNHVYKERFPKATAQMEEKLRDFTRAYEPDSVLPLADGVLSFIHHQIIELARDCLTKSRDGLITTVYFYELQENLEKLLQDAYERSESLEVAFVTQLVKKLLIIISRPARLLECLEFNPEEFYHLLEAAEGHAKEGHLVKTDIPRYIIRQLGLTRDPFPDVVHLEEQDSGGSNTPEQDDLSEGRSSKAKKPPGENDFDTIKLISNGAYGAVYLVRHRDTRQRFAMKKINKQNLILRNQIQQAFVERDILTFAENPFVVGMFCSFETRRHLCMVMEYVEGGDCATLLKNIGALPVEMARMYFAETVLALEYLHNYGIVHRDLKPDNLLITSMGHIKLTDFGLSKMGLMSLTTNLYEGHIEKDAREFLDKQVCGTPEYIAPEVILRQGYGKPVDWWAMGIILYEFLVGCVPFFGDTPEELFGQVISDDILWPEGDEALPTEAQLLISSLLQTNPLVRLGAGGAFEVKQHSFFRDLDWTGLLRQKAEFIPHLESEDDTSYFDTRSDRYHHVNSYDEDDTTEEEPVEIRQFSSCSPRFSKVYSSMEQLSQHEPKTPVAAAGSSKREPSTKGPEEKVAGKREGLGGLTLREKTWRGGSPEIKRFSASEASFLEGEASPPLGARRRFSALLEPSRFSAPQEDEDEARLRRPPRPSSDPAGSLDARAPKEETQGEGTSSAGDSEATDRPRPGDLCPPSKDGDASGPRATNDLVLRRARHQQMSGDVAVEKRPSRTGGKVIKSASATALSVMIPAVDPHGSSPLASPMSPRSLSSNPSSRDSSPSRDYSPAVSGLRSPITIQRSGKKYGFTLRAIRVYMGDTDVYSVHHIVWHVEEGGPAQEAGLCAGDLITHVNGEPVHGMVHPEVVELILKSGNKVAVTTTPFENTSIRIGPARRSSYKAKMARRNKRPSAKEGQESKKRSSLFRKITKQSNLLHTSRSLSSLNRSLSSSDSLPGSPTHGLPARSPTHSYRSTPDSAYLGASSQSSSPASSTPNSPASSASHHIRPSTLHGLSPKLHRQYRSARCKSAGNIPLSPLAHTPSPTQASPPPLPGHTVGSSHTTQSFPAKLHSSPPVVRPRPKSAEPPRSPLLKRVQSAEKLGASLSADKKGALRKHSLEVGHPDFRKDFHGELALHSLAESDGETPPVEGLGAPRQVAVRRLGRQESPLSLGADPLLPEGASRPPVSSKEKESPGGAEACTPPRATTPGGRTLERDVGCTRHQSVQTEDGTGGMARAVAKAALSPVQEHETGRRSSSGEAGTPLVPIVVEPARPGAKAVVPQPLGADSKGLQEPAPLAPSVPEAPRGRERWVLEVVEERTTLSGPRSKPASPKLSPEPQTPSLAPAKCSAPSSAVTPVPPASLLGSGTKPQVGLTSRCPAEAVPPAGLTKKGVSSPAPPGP
Chain of Death-associated protein kinase 3 (Homo sapiens) (O43293 whole entry, looked up): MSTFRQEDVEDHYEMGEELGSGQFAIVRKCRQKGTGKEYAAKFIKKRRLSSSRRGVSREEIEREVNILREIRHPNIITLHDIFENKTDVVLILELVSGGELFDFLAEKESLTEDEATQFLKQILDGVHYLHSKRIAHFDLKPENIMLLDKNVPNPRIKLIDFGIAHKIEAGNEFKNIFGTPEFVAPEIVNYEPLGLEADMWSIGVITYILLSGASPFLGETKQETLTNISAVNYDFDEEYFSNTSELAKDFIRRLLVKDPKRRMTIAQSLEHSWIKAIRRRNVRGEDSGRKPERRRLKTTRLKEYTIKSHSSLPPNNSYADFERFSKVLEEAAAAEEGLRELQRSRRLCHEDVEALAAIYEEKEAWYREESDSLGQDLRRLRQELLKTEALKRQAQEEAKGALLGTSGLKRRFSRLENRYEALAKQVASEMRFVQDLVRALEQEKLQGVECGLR

inhibition [1] [%] | inhibition [2] [%] | inhibition [3] [%] | inhibition [4] [%] | inhibition [5] [%] | inhibition [6] [%] | inhibition [8] [%] | inhibition [9] [%] | inhibition [10] [%] | SMILES | inhibition [7] [%]
< 50 | < 50 | < 50 | < 50 | < 50 | < 50 | < 50 | < 50 | < 50 | CN1CCN(c2ccc(-c3cnc4c(c3)N(Cc3cc(Cl)ccc3C(F)(F)F)CCN4)cn2)CC1 | < 50
 | < 50 |  | < 50 | < 50 | < 50 | < 50 | < 50 | < 50 | O=C(O)c1ccc(-c2cnc3c(c2)N(Cc2cc(Cl)ccc2C(F)(F)F)CCN3)cc1 | < 50
 | < 50 |  | < 50 | < 50 |  | < 50 | < 50 | < 50 | O=C(c1ccc(-c2cnc3c(c2)N(Cc2cc(Cl)ccc2C(F)(F)F)CCN3)cc1)N1CCC(N2CCCC2)CC1 | < 50
< 50 | < 50 | 67 | < 50 | < 50 | < 50 | < 50 | < 50 | < 50 | CN1CCN(c2ccc(-c3cnc4c(c3)N(Cc3c(F)ccc(F)c3Cl)CCN4)cn2)CC1 | < 50
< 50 | < 50 | 67 | < 50 | < 50 | < 50 | < 50 | < 50 | < 50 | CN1CCN(c2ccc(-c3cnc4c(c3)N(Cc3cc(F)ccc3F)CCN4)cn2)CC1 | < 50

Second part, the molecule before the results:

SMILES | inhibition [1] [%] | inhibition [2] [%] | inhibition [3] [%] | inhibition [4] [%] | inhibition [5] [%] | inhibition [6] [%] | inhibition [8] [%] | inhibition [9] [%] | inhibition [10] [%] | inhibition [7] [%]
CN1CCN(c2ccc(-c3cnc4c(c3)N(Cc3cc(Cl)ccc3Cl)CCN4)cn2)CC1 | < 50 | < 50 | < 50 | < 50 | < 50 | < 50 | < 50 | < 50 | < 50 | < 50
COC1CCN(C(=O)c2ccc(-c3cnc4c(c3)N(Cc3cc(Cl)ccc3C(F)(F)F)CCN4)cc2)CC1 |  | < 50 |  | < 50 | < 50 | < 50 | < 50 | < 50 | < 50 | < 50
O=C(c1ccc(-c2cnc3c(c2)N(Cc2cc(Cl)ccc2C(F)(F)F)CCN3)cc1)N1CCCCC1 |  | < 50 |  | < 50 | < 50 | < 50 | < 50 | < 50 | < 50 | < 50
FC(F)(F)c1ccc(Cl)cc1CN1CCNc2ncc(-c3ccnc(N4CCNCC4)c3)cc21 | < 50 | < 50 | < 50 | < 50 | < 50 | < 50 | < 50 | < 50 | < 50 | < 50
CC(=O)N1CCN(c2cc(-c3cnc4c(c3)N(Cc3cc(Cl)ccc3C(F)(F)F)CCN4)ccn2)CC1 | < 50 | < 50 | < 50 | < 50 | < 50 | < 50 | < 50 | < 50 | < 50 | < 50
